Bioassay records: PubChem, Broad Institute
ARNT-TACC3 inh: ARNT/TACC3 interaction disruption. inhibition, % at 9.99 µM. Q9Y6A5. AlphaScreen His-ARNT PAS-B/GST-TACC3 binding, luminescence; TACC3 fragment carries E629A point mutation. AID 623870. actives 0.66% (n = 390,000);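 active means mean inhibition of replicates at least 50% and at least half of replicates each reaching 50%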
CaV13 ICDI inh: Disruptors of the CACNA1D IQ motif to Ca2+-dependent inactivation inhibitor domain association, primary screening, Förster resonance energy transfer in intact living …; HEK cells, CFP/YFP FRET ICDI-IQ, plate reader, 10 min; percent FRET-ratio fall versus neutral wells; inhibition, % at 12.3 µM; actives 0.098% (n = 340,000);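 active means mean replicate inhibition of at least 30% and at least 1% of replicates passing that level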
CAL PDZ FP-1: inhibitors of human CAL PDZ peptide binding. actives 0.02% (n = 330,000). purified CAL PDZ, TMR-peptide fluorescence polarization, 1 h. inhibition, % at 20 µM. AID 504414;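 active means highest replicate inhibition of at least 40%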
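Test system: purified CerCALP PDZ construct; Compound dosing: one concentration, 20 µM compound; Also added: TMR-labelled reporter peptide T*-PRC34 bound in PDZ groove; Read-out: inhibition from polarization loss; Controls: unlabelled peptide and DMSO controls; Signal: FP readout, S and P plane fluorescence; Incubation: 1 h at RT.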
CAL PDZ FP-2: CAL PDZ (human) peptide binding inhibition | Q9HD26 | purified CAL PDZ, TMR-peptide fluorescence polarization, 1 h | inhibition, % at 24.9 µM | actives 0.92% (n = 300,000) | AID 602252;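 active means mean inhibition of at least 30% with at least half of replicates also reaching 30%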
Each line names hits and unclear results; the compound was inactive in the other large screens. Most compounds without a hit are left out; they make up all but 1.2% or so of the library.

CCOC(=O)c1sc(NC(=O)CNCc2cccnc2)c(C(=O)OCC)c1C	none
Cc1ccc(/C=N/NC(=O)c2cc(-c3ccc(C)o3)[nH]n2)cc1	none
O=C(Cn1ccc([N+](=O)[O-])n1)NCc1ccco1	none
C[C@H](CO)N1C[C@H](C)[C@@H](CN(C)C(=O)CCC(F)(F)F)OCCCC[C@H](C)Oc2ccc(NS(C)(=O)=O)cc2C1=O	none (no result: CaV13 ICDI inh, CAL PDZ FP-1, CAL PDZ FP-2)
Cc1cc(=O)[nH]c(N/N=C/c2ccc(Br)s2)n1	ARNT-TACC3 inh 61
O=C(O)CN1C(=O)/C(=C\c2cn(-c3ccccc3)nc2-c2ccccc2)SC1=S	ARNT-TACC3 inh 46 (no result: CaV13 ICDI inh)
C[C@H](CO)N1C[C@H](C)[C@H](CN(C)S(=O)(=O)c2ccc(F)cc2)Oc2ccc(NC(=O)CCCN(C)C)cc2C1=O	none (no result: CaV13 ICDI inh, CAL PDZ FP-1, CAL PDZ FP-2)
COc1ccc(C#Cc2ccc3c(c2)[C@]2(C(=O)N3)[C@H](C(=O)N3CCN(c4ncccn4)CC3)[C@H]3C(=O)O[C@H](c4ccccc4)[C@H](c4ccccc4)N3[C@@H]2c2ccc(O)cc2)cc1	none (no result: CaV13 ICDI inh, CAL PDZ FP-1, CAL PDZ FP-2)
O=C(Cn1ccc([N+](=O)[O-])n1)NCc1nc2ccccc2[nH]1	CAL PDZ FP-2 44
O=C(Nc1cnccn1)Nc1ccccc1F	CAL PDZ FP-2 52
COc1ccccc1N1CCN(Cc2cc(=O)c(OCC(=O)NC(C)C)co2)CC1	none
CC1CCC/C(=C\Nc2ccc(O)cc2)C1=O (stereo not drawn)	ARNT-TACC3 inh 21
O=C(O)c1cnc2ccccc2n1	none
O=c1c(C=NCCCn2ccnc2)c(-c2ccccc2)[nH]n1-c1nc2ccccc2s1	ARNT-TACC3 inh 54
CSCc1cc(N(C)c2ccccc2)nc(-c2ccccn2)n1	ARNT-TACC3 inh 61
COc1cc(C(O)c2nc3ccccc3n2C(C)C)cc(OC)c1OC (stereo not drawn)	ARNT-TACC3 inh 50
COc1ccc2ccccc2c1/C=N\NC(=O)c1cccnc1	none (no result: ARNT-TACC3 inh, CAL PDZ FP-1, CAL PDZ FP-2)
O=C1CN(O)C=C2N=c3ccccc3=C2N1c1ccc([N+](=O)[O-])cc1	CAL PDZ FP-2 77
Cn1cc(C(c2ccccc2OCC(=O)O)c2cn(C)c3ccccc23)c2ccccc21	CaV13 ICDI inh 45
COc1ccc(S(=O)(=O)N(C)C[C@@H]2Oc3ccc(NC(=O)Cc4cn(C)c5ccccc45)cc3CC(=O)N([C@H](C)CO)C[C@@H]2C)cc1	none (no result: CaV13 ICDI inh, CAL PDZ FP-1, CAL PDZ FP-2)
COc1ccccc1N1CCN(C2CCCN(C(=O)c3cc(C(C)C)on3)C2)CC1 (stereo not drawn)	none (no result: ARNT-TACC3 inh, CAL PDZ FP-1, CAL PDZ FP-2)
O=C(NCC1CC1)[C@@H]1[C@@H](CO)[C@@H]2Cn3c(ccc(-c4ccccc4F)c3=O)[C@H]1N2Cc1ccncc1	none (no result: CaV13 ICDI inh, CAL PDZ FP-1, CAL PDZ FP-2)
Cc1cccc(CS(=O)(=O)Cc2ccc(C(=O)O)o2)c1	CAL PDZ FP-2 75
CCOC(=O)n1cc(C(=O)c2ccccc2O)cn1	none
Cc1cc(NC(=O)CSc2nnc3ccccn23)no1	CAL PDZ FP-2 78
CNC[C@H]1OCCCC[C@@H](C)Oc2ccc(NC(=O)CCCN(C)C)cc2C(=O)N([C@H](C)CO)C[C@@H]1C	none (no result: CaV13 ICDI inh, CAL PDZ FP-1, CAL PDZ FP-2)
O=C(NCCc1ccccc1)C1CCN(C2CCN(Cc3ccco3)CC2)CC1	CAL PDZ FP-2 30.1
CC(C)(C)OC(=O)n1cc(C(=O)c2ccccc2O)cn1	CAL PDZ FP-2 70 (no result: ARNT-TACC3 inh)
Cn1c(-c2ccccc2)cnc1SCC(N)=O	none
CCCOc1ccc(C(=O)CCC(=O)OCC(=O)N(C)c2c(N)n(Cc3ccccc3)c(=O)[nH]c2=O)cc1	CAL PDZ FP-2 38
OCCn1c(SC2CCCCC2)nc2ccccc21	CAL PDZ FP-2 47
Cc1nc(C(=O)N2CCCC(N3CCN(c4ccccc4C)CC3)C2)cs1 (stereo not drawn)	none
CN1CCC(OC(=O)COc2ccc(F)cc2)CC1	CAL PDZ FP-2 47
COc1ccccc1/C=C/C=N/NC(=O)c1cc(-c2ccc(C)o2)[nH]n1	CAL PDZ FP-2 62
CCN(CC)CCNc1ncnc2c1sc1nc(N3CCOCC3)c3c(c12)CCCC3	none
Cc1cc(NC(=O)c2ccc(C#N)cc2)n(-c2ccccn2)n1	CAL PDZ FP-2 78.1
Cc1c(-c2nc(-c3ccncc3)no2)cccc1[N+](=O)[O-]	CAL PDZ FP-2 69
O=C(Nc1ccc(Cl)cc1)N[C@H]1CC[C@@H](CCn2cc(C3(O)CCCC3)nn2)O[C@@H]1CO	none (no result: CaV13 ICDI inh, CAL PDZ FP-1, CAL PDZ FP-2)
CNC(=O)C[C@@H]1CC[C@@H]2[C@@H](COc3ccc(NC(=O)c4ccc(OC)cc4)cc3C(=O)N2C)O1	none (no result: CaV13 ICDI inh, CAL PDZ FP-1, CAL PDZ FP-2)
N=C(N)SCc1ncccc1O	ARNT-TACC3 inh 50
COCCn1c(-c2ccccc2)nc2ccccc21	none
O=C1NC(=O)N(Cc2ccccc2)CC1Br (stereo not drawn)	CAL PDZ FP-2 31
CCc1ncc(CN2CCCC(C(=O)Nc3cccc(-c4ccc(F)cc4)c3)C2)cn1 (stereo not drawn)	none
COc1ccc(OC)c(/C=C/C(=O)OCC(=O)N2CCCCC2)c1	CAL PDZ FP-2 64
